Experimental data from PubChem BioAssay AID588621 (Sanford-Burnham Center for Chemical Genomics, 2011).
Out of some 360,000 compounds screened, about 890 (0.25%) were called active.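 How the source made its calls: active means inhibition at 20 µM, scaled per plate between control wells, above about 37% (limit read from the data); inactive means the rest.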 For the sample, actives were picked, then their nearest neighbours and some compounds at random.

What follows are compounds tested against Tyrosine-protein phosphatase non-receptor type 5 (Homo sapiens) (UniProt P54829) (assay: STEP phosphatase inhibitors, primary screen, biochemical, fluorescence intensity, uHTS (AID 588621;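 further: 0% = DMSO with enzyme and substrate and 100% = substrate only without enzyme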)). Conditions: recombinant STEP, OMFP fluorogenic substrate, at 20 µM, active compounds read high.
Tyrosine-protein phosphatase non-receptor type 5 (Homo sapiens), sequence (P54829 whole entry, looked up): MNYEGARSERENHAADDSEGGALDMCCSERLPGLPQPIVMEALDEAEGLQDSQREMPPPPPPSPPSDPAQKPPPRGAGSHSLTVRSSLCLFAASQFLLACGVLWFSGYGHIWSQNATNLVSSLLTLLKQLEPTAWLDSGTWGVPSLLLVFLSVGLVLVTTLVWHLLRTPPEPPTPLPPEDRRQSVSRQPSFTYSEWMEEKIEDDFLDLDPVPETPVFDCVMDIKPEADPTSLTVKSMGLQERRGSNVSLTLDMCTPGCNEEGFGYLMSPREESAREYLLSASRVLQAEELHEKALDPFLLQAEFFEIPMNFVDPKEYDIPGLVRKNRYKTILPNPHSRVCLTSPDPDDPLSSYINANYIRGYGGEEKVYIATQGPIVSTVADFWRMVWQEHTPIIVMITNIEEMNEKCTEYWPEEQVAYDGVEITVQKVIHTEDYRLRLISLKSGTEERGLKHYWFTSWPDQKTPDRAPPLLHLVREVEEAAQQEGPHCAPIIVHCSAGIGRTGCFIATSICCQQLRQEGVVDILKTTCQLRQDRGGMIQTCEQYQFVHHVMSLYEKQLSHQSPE
Method in brief: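 Material: STEP (striatal-enriched tyrosine phosphatase) enzyme, cell-free | Medium: 50 mM Bis-Tris pH 6.0 with 2.5 mM DTT and 0.005% Tween 20 | Read-out: Percent inhibition scaled to no-enzyme and uninhibited-enzyme controls, plate-pattern corrected | Signal: Fluorescence read at 480 nm ex / 540 nm em | Times: 20 min reaction, room temperature, in the dark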

inhibition, active:
O=C(NN=Cc1ccccc1O)NN=Cc1ccccc1O 59.1%
C=CC1=C(C(=O)O)N2C(=O)[C@@H](NC(=O)/C(=N\OCC(=O)O)c3csc(N)n3)[C@H]2SC1 85.4%
O=C(CSC(=S)N1CCCCC1)c1c(F)cccc1F 87.8%
Cc1ccc(CNC(=O)CSc2nnc3c(n2)[nH]c2ccc(F)cc23)cc1 96.1%
O=C(COc1cccc(F)c1)Oc1ccc(C(=O)c2ccccc2)cc1 89.8%
O=C(N/N=C/c1cccc(Br)c1)c1ccc(N2CCCC2=O)cc1 94.9%
O=S(=O)(Nc1ccccc1Cl)c1cccc2nsnc12 52.9%
Cc1ccn2c(-c3csc(Nc4ccc(C(=O)O)cc4)n3)c(C)nc2c1 41.9%
COc1cccc(/C=N/NC(=O)c2[nH]nc3c2CCc2ccccc2-3)c1O 80%
C=CC1=C(C(=O)O)N2C(=O)[C@@H](NC(=O)/C(=N/OCC(=O)O)c3csc(N)n3)[C@H]2SC1 97.4%
Cc1cccc(-n2c(N)c(C(=O)N3CCN(C)CC3)sc2=S)c1 90.4%
N#Cc1ccc(C(=O)Nc2cccc3cccnc23)c(F)c1 97.4%
COCc1c(C(=O)N/N=C/C2CC=CCC2)nnn1-c1nonc1N (stereo not given) 44.4%
O=C(Nc1cccnc1)c1cc2cc(Br)ccc2oc1=O 86.4%
Nc1c(Cl)cc(-c2csc(N3CCCC3c3nc4cc(Cl)c(Cl)cc4n3CCOCCO)n2)cc1Cl (stereo not given) 36.9%

inhibition, inactive:
CC1C(=O)NC(=O)C1c1ccccc1 (stereo not given) -2%
CC(C)(C)c1ccc(SCCc2ccncc2)cc1 0%
CCCn1c(C2CCCN2c2nc(-c3ccc(C)cc3)cs2)nc2cc(Cl)c(N3CCCCC3)cc21 (stereo not given) 3.4%
C/C(=N\OC(=O)c1ccccc1)c1c(C)nc2cc(C)ccn12 -1.4%
O=C(NCc1ccc(F)cc1)c1cc(C2CCCCN2C(=O)c2ccccn2)on1 (stereo not given) -0.8%
CCOC(=O)C1CCN(c2c(Nc3cc(C)cc(C)c3)c(=O)c2=O)CC1 -2.8%
CC(=O)c1ccc(NC(=O)CSC(=S)N2CCCC2)cc1 0.8%
COCCCNC(=O)[C@H]1N2C(=O)c3ccccc3C2SC1(C)C (stereo not given in full) 0.9%
O=C(c1c(F)cccc1Cl)N1CCN(c2ccccn2)CC1 -1.8%
Cc1ccc(C(C)(C)C)c(OCCCCN2CCCC2)c1 -0.8%
OCc1n[nH]c(CO)n1 -3.3%
Cc1noc(C)c1CCC(=O)N1CCCC(CO)(Cc2ccccc2)C1 (stereo not given) -1.7%
CC(=O)c1nc(N2C(=O)C3CC=C(C)CC3C2=O)sc1C (stereo not given) -0.6%
c1ccc(-c2ccnc3nc(-n4cccc4)nn23)cc1 -3.2%
COC(=O)c1cc2occc2n1Cc1nc(-c2ccccc2C)oc1C -0.6%
Cc1ccc2nc(-c3ccc(NC(=O)c4cccnc4)cc3)oc2c1 0.4%
CNc1[nH]ncc1[N+](=O)[O-] -1.1%
CCc1ccc(C2C(C#N)=C(N)N(N3CCOCC3)C3=C2C(=O)CC(C)(C)C3)s1 (stereo not given) -1.9%
O=C(/C=C/Nc1ccc(S(=O)(=O)Nc2cnc3ccccc3n2)cc1)c1cccnc1 5.4%
CN(C(=O)CSc1nnc(N)s1)c1c(N)n(Cc2ccccc2)c(=O)[nH]c1=O 2%
COc1ccc(Cc2cc(-c3ccc(F)cc3)n[nH]c2=O)cc1 1.1%
CSc1ccc(C#N)cc1NC(=O)c1ccc(Cl)cc1 -9.6%
CCC(=O)c1cc2c(cc1NC(=O)c1cccs1)OCCO2 -2.5%
Cc1cc(OC(=O)c2ccccc2)c([N+](=O)[O-])c(=O)[nH]1 -3.5%
CC(C)Cc1ccc(C(C)C(=N)N)cc1 (stereo not given) -2%
Cc1ccccc1C#CC1=CC(=O)CC(C)(C)C1 0.4%
CSc1nnc(C2CCCN(CC(=O)Nc3ccccc3N3CCOCC3)C2)n1C(C)C (stereo not given) 7.7%
Cc1ccc(S(=O)(=O)c2c[nH]c3ccc(C)cc3c2=O)cc1 -0.1%
O=C(COC(=O)Cc1ccc(Br)cc1)Nc1c(F)c(F)c(F)c(F)c1F -0.2%
O=c1nc(N2CCOCC2)nc2n1CCO2 4.3%
CC1CCN(C(=O)CN(c2ccc(Oc3ccccc3)cc2)S(C)(=O)=O)CC1 2.5%
COc1cc(/C=N/NC(=O)c2cccnc2)ccc1OC(=O)c1cccc(Br)c1 1.7%
CCOc1ccc(NC(=S)N2CCCCCC2)cc1 -2.3%
O=C(Nc1ccc(N2CCCC2=O)cc1)c1cncc(Br)c1 -0.3%
COc1ccc(-c2c(-c3cc(OC)cc(OC)c3)n(C)c3ccc(-c4ccn[nH]4)cc23)cc1 -1.9%
Cc1ccc(SCC2=NNC(=O)C2)cc1 0.5%
Cc1ccc(C(=O)NCC(=O)OCc2nnc(-c3ccccc3)o2)cc1 -0.5%
Nc1ccccc1/C=N\N=C/c1ccccc1N -2.4%
Cc1cc(C)cc(C(=O)OCC(=O)NCCNC(=O)COC(=O)c2cc(C)cc(C)c2)c1 1%
CCc1ccc(NC(=O)CS(=O)CC(=O)N2CCN(c3ccccc3F)CC2)cc1 (stereo not given) 2.2%
COc1ccc(C2=NOC(Cn3nc(C(=O)NCc4ccc5c(c4)OCO5)cc3-c3ccccc3)C2)cc1 (stereo not given) 0.9%
O=C1CCC(CCC(=O)N2CCCC(C(=O)c3ccc(Cl)cc3)C2)=NN1 (stereo not given) -3.2%
COCc1c(C(=O)N/N=C(\C)c2ccncc2)nnn1-c1nonc1N -0.3%
Cc1ccc(S(=O)(=O)NN=C2CC(C)(C)CC(=O)C2(C)C)cc1 -2.2%
CCOC(=O)C1=C(O)/C(=C/c2ccc(OCC(=O)Nc3ccc(C)cc3)cc2)N=C1C 14.9%
CCOc1ccc(N(CC(=O)NCC2CCCO2)S(=O)(=O)c2ccc(C)cc2)cc1 (stereo not given) 0.9%
O=C1OCCC1=COCCCCOC=C1CCOC1=O 0.1%
CC(C)(C)NC(=O)CSC(=Nc1ccccc1F)NC#N -0.7%
CCOC(=O)c1c(-n2cnnn2)sc(C)c1C 0.1%
CCCc1nc(-c2cc3cc(C)ccc3[nH]c2=O)no1 3.2%
Nc1cc(=O)c2[nH]cnc2[nH]1 -4.7%
COc1ccccc1NC(=O)C(C)OC(=O)CC1CCCC1 (stereo not given) -2.3%
O=S(=O)(c1ccc(-c2ccno2)s1)N1CCCCC1 -0.2%
COc1ccc(CCNc2cc(C)nc3c(-c4ccc(Cl)cc4)c(C)nn23)cc1OC -0.7%
CCC1(C)N(O)C(C)(C)C(c2ccc(OC)cc2)=[N+]1[O-] (stereo not given) -1.7%
O=C(COc1ccccc1F)NNC(=O)c1ccc(N2CCCCC2)c([N+](=O)[O-])c1 0.7%
O=C(COC(=O)/C=C/c1ccc(Br)o1)Nc1cccc(S(=O)(=O)N2CCOCC2)c1 2.1%
CCCCN(C)Cc1c(C)[nH]c2ccc(Cl)cc2c1=O -4.1%
C=CCO/N=C(\C)c1c(O)c(C)c(-c2ccccc2)n(-c2ccccc2)c1=O 6.7%
CCc1cccc(NC(=S)N(CCN(C)C)C2CCN(C(C)C)CC2)c1 4.4%
Cc1cc(Cl)ccc1NC(=S)N1CCC(C(N)=O)(N2CCCCC2)CC1 -1.3%
CC1CN(C(=O)COC(=O)c2cccc(NS(=O)(=O)c3ccccc3)c2)CC(C)O1 (stereo not given) 0.4%
CCc1ccccc1N(CC(=O)NCCSCc1ccco1)S(C)(=O)=O -1.4%
CCc1cc(-c2nnn(CCC3COCCO3)c2CC)ccc1-c1cn(Cc2ccc3ccccc3c2)nn1 (stereo not given) 2.9%
Cc1c(C#N)c2ncn(CC#N)c(=O)c2n1-c1ccccc1 -3.8%
COc1ccc(/C=N/NC(=O)Cn2cc(C(F)(F)F)ccc2=O)cc1 -2.6%
COc1cccc(-c2cnc(C(O)c3ccccc3OC)[nH]2)c1 (stereo not given) -2.4%
COc1ccc(CCNC(=O)Nc2ccc3c(c2)c(=O)n(C)n3C)cc1OC 1.1%
O=C1CCC(C(=O)Nc2ccc(OC(F)F)cc2)N1 (stereo not given) 1.3%
S=C(c1ccc(-c2ccccc2)o1)N1CCCCC1 10%
COc1ccc(/C=N/NC(=O)C(C)N(c2ccc(OC)cc2)S(C)(=O)=O)cc1 (stereo not given) 2.2%
CCCCNC(=O)c1c[nH]c2ccc(S(=O)(=O)Nc3ccc(OCC)cc3)cc2c1=O 4.4%
O=C(O)c1ccc(NS(=O)(=O)c2cccc3nsnc23)cc1 1.7%
CCN(C(=O)COc1ccc(C(=O)c2ccccc2)cc1)c1ccccc1 -1.7%
CCCC1C(=O)N2C(N(C)C)=Nc3ccc(C)cc3N2C1=O (stereo not given) -0.2%
Cn1ncc(Br)c1C(=O)NC1CCCC1 -1.6%
Cc1ccc(-n2c(C)nnc2SCC(=O)NC2CC2)cc1 0.1%
CNc1cncc(-c2ccc(NS(C)(=O)=O)cc2)n1 4.2%
Cc1ccn2c(=O)nc(SCC(=O)NCc3ccc(F)cc3)nc2c1 0.1%
O=C(N/N=C\c1cccc(Br)c1)c1ccccc1-n1cccc1 -2.3%
